Sampled rows, rich in hits. Any-hit rate of the full collection: about 11%.
M1 antagonist: M1 muscarinic receptor (rat) antagonism; B-score at 10 µM; CHO-M1 cells, Fluo-4 calcium, ACh EC80 antagonist mode; hits give low values; P08482; hit rate 3.4% among 64,000;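 active means calcium fluorescence response, raw or row-and-column corrected B-score, differing from the plate sample mean either way at a set confidence level, mostly lower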
D1 allo mod: allosteric modulators of human D1 dopamine receptor; HEK293 D1, CRE-luciferase, dopamine EC30 potentiation; actives deviate in either direction; B-score at 10 µM; hit rate 5.9% among 58,000;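 active means luminescence count or its row- and column-corrected plate score outside the 99.7% band of the plate's sample wells, on either side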
S1P3 agonist: activates the human S1P3 receptor; hit rate 0.1% among 60,000; Q99500; activation, % at 4.5 µM; AID 373; S1P3 NFAT-BLA reporter cells, agonism, FRET ratio; relative to 1 µM S1P, basal subtracted;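 active means activation above the screen-wide mean plus 3 SD, cut at about 4.5% in these data, passing the limit was not always enough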
Target sequence (Q99500 whole entry, looked up): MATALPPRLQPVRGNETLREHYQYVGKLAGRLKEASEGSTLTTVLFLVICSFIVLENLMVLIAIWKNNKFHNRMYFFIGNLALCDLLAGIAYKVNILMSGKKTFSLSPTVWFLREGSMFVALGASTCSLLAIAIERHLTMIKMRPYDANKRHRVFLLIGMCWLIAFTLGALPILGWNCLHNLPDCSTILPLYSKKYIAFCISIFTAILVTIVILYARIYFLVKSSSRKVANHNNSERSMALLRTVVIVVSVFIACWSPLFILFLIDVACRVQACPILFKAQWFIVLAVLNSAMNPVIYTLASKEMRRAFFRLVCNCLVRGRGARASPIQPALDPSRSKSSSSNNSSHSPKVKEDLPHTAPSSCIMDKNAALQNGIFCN
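Benchmarks: high control 1 µM S1P / System: stable CHO line with human S1P3, Gα16, NFAT-BLA reporter / Dosing: single compound concentration, 4.5 µM final / Timing: 4 h compound at 37 °C, 2 h substrate at RT / Measured by: FRET β-lactamase substrate fluorescence, excitation 405 nm, 460/535 nm emission ratio, background-subtracted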
TNAP act mid DEA: human TNAP activation, intermediate phosphate acceptor; P05186; purified TNAP, CDP-star luminescence, 100 mM DEA, 30 min; hits give high values; scale: 0 levamisole-inhibited, 1 vehicle-only enzyme; activation factor at 20 µM; 64,000 tested, under 10 active; AID 813;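 active means activation factor of at least 2 at 20 µM, relative to controls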
M1 ag: M1 muscarinic receptor agonism; CHO-M1 cells, Fluo-4 calcium fluorescence, agonist mode; hits give high values; B-score at 10 µM; hit rate 3% among 64,000; AID 626;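 active means fluorescence rise, raw or as B-score row- and column-corrected plate score, outside the 99.7% band of its plate's samples, either direction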
S1P1 ag-PAM: agonists and agonism potentiators of human S1P1 receptor. S1P1 CRE-bla cells, forskolin, beta-lactamase FRET, potentiator mode; S1P1 agonist co-added at EC20, 2 nM; 100% = saturating reference agonist, 0% = basal. hit rate 0.57% among 56,000. activation, % at 9.5 µM. P21453;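 active means activation above a cutoff set at the mean activation of all tested compounds plus 3 SD, cut at about 54% in these data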;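 further: forskolin at 4 µM as EC80 and the EC20 agonist is SEW2871; 100% = SEW2871 at its EC100 plus forskolin at EC80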
M1 ag confirm: confirmation of rat M1 muscarinic receptor agonists; shares compounds with M1 ag; CHO-M1 cells, Fluo-4 calcium fluorescence, agonist mode; actives lie on both sides; fluorescence change (max-min) at 10 µM; hit rate 19% among 1,700; AID 1488;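 active means fluorescence change differs from the solvent-only DMSO control mean at a set confidence level in both duplicate runs; inconclusive means differs from solvent-only control mean in just one of two runs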;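 further: an EC20 dose of acetylcholine follows compound addition during the same imaging run; raw fluorescence intensity difference in instrument units with no normalization to controls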
M4 agonist ctr: counter-screen for M1 agonists: activity at rat M4 receptor | AID 1741 | CHO M4/Gqi5 cells, Fluo-4 calcium fluorescence, agonist mode; actives lie on both sides | fluorescence change (max-min) at 10 µM | hit rate 9% among 1,700 | shares compounds with M1 ag;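 active means fluorescence change differing from the plate's solvent-only control wells at 99.7% confidence in both duplicates, whether higher or lower; inconclusive means differs from solvent controls in only one of two duplicates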
An asterisk follows results filed as active; ? = inconclusive; · = no result shown.

SMILES	M1 antagonist	D1 allo mod	S1P3 agonist	TNAP act mid DEA	M1 ag	S1P1 ag-PAM	M1 ag confirm	M4 agonist ctr
COc1ccc(-c2oc3ncnc(NCCN4CCOCC4)c3c2-c2ccc(OC)cc2)cc1	0.0188	0.0467	-1.3	0.9	0.748	-16.2	·	·
Cc1cc(NCCN2CCOCC2)n2ncc(-c3ccccc3)c2n1	0.0091	-0.62	-0.4	0.9	0.924	-0.4	·	·
O=C(c1ncc[nH]1)c1ccco1	0.127	0.631	-1.4	0.9	3.55*	14.8	-12	-18.2
O=C(CN1CCOCC1)NCCNC(=O)CN1CCOCC1	1.03	-0.679	0.5	0.9	4.16*	-36.4	?	?
COc1cc(CSc2nnnn2-c2ccc(C)cc2)cc(OC)c1OC	-2.5*	-0.33	-1.9	1	5.8*	102.1*	3.54	?
Cc1nn(Cc2ccc(F)cc2)c(C)c1NC(=O)c1noc2c1CCCCC2	0.0906	0.184	-0.4	0.9	5.89*	14.2	-6.75	-39.6
CN1C(=O)c2ccccc2C(C(=O)O)C1c1cn(C)c2ccccc12 (stereo not given)	0.0199	0.225	-1.2	1	-0.903	12.3	·	·
COc1cccc(OC)c1OCCCCCc1c(C)n[nH]c1C	-0.0873	-0.629	0.0	1.1	3.03*	23.6	-16.6	-44
Cc1ccc(C)c(N2CCN(C(=O)COc3cc(=O)n(C)c4ccccc34)CC2)c1	0.457	-0.0313	-1.5	1	5.48*	-16.4	-8.57	-36.8
COC(=O)c1ccccc1NC(=O)COC(=O)c1ccc(C)c(NC(=O)c2ccco2)c1	-0.818	0.0389	0.8	1	5.32*	-15.0	-11.8	?
O=[n+]1c2c(n([O-])c3cc(F)c(N4CCCC4)cc31)CCCC2	0.9	-0.712	-0.4	0.8	188*	5.6	593*	561*
Cc1ccc(S(=O)(=O)NCC(c2ccccc2)N2CCN(CCC#N)CC2)cc1 (stereo not given)	0.469	-0.0224	-0.7	0.9	0.494	·	·	·
COCCOC(=O)C1=C(C)NC(=O)NC1c1cn(-c2ccccc2)nc1-c1cccs1 (stereo not given)	-2.11*	·	1.7	1	10.6*	7.0	?	-37.6
O=C(c1nc2nc(-c3ccccc3)cc(C(F)(F)F)n2n1)N1CCOCC1	0.838	·	-0.6	0.8	1.66	-9.6	·	·
O=c1[nH]c(/C(=N\O)c2ccccc2)no1	-0.109	0.174	-1.4	1	-0.661	15.0	·	·
CCOC(=O)Nc1ccc2c(c1)N(C(=O)OC)c1ccccc1CC2	0.118	-0.806	0.8	0.9	-1.04	-5.2	·	·
CCOc1ccc2[nH]c(=O)c(CN(CCO)C(=O)c3ccccc3F)cc2c1	0.016	0.0635	-1.3	0.9	0.126	1.3	·	·
Cc1cc(C)n(-c2nc(NCC3CCCO3)c3c4c(sc3n2)COC(C)(C)C4)n1 (stereo not given)	-0.988	1.21	2.9	1	3.43*	-74.5	-18	-16.6
CCCCS(=O)CC(COCc1ccccc1)OC(=O)CSc1nc(C)cc(C)n1 (stereo not given)	0.109	-0.0843	-0.4	0.9	-0.0142	-17.4	·	·
COc1ccccc1N1CCN(C/C(O)=C(\C#N)c2nc(-c3ccccc3)cs2)CC1	0.0442	-0.349	-0.3	0.9	0.00383	23.6	·	·
COc1ccc(S(=O)(=O)NCCc2csc(C)n2)cc1C	0.476	-1.38	-0.3	0.9	-1.66	-4.1	·	·
Cc1ccc(C(=O)Nc2ncc(Cc3ccccc3)s2)o1	-0.0289	-2.82*	-0.9	1	0.311	29.7	·	·
Cc1cc(C)n(-c2nc(SCC(=O)NCC3CCCO3)c3c4c(sc3n2)CCCC4)n1 (stereo not given)	-0.203	-0.0541	-1.6	0.9	-0.543	-3.4	·	·
CCOCCOCN(C#N)c1nc(OC)nc(N(C)C)n1	1.34	·	·	1	-0.32	·	·	·
O=C(OCc1cccs1)c1ccccc1NS(=O)(=O)c1ccc2c(c1)OCCO2	1.02	2.41	-0.9	0.8	4*	28.3	-11.9	-47.7
SMILES	M1 antagonist	D1 allo mod	S1P3 agonist	TNAP act mid DEA	M1 ag	S1P1 ag-PAM	M1 ag confirm	M4 agonist ctr
Clc1ccc(OCCN2CCN(c3ncnc4sccc34)CC2)cc1	-3.26*	-2.94	-1.9	0.9	4.46*	115.3*	14.9	-21
c1nnc(NC2=NCCCCC2)s1	-0.741	0.169	-0.5	0.9	-1.41	3.1	·	·
O=C(CN1c2cccc3cccc(c23)S1(=O)=O)NCc1ccc2c(c1)OCO2	-3.96*	5.28*	-1.1	1	21.1*	7.1	47.5	-18.3
O=C1N(CCCCN2C(=O)C3(OCCO3)c3ccccc32)c2ccccc2C12OCCO2	0.681	0.215	-0.7	0.8	3.09*	-10.8	-0.347	-7.57
C1CN(c2nc3nonc3nc2N2CCOCC2)CCO1	1.13	·	-0.9	0.9	0.363	6.4	·	·
O=C(Nc1ccc2c(c1)OCO2)N1CCN(c2cccc(C(F)(F)F)c2)CC1	-2.2	·	14.1	0.9	2.86*	31.3	?	?
CC1Cc2ccccc2N1C(=O)c1cc2c(=O)n3ccccc3nc2n1C (stereo not given)	-0.578	-2.11	-0.3	0.9	8.41*	-57.2	-6.45	-11.9
Cc1nnc(SCC(=O)Nc2nc3c(s2)CC(C)CC3)s1 (stereo not given)	-0.849	-0.321	0.0	0.9	-0.0547	25.9	·	·
Cc1csc(NC(=O)C2CCN(C(=O)CSc3nnc(C)n3Cc3ccccc3)CC2)n1	0.00779	-1.14	-2.7	0.9	-1.1	1.6	·	·
Cc1ccc(C(=O)/C=C/Nc2cccc(O)c2)cc1	-0.476	-2.78*	-4.0	0.9	-0.0373	-1.3	·	·
OCCCc1nc2n(n1)C(c1ccccc1)C=C(c1ccc(F)cc1)N2 (stereo not given)	0.149	0.0773	-0.9	·	2.3	12.9	·	·
COc1ccc(CCNC(=O)CSc2nc(C)nc3c2c(=O)n(C)c(=O)n3C)cc1OC	0.111	0.909	-1.4	1	-1.44	10.5	·	·
O=C(CN1CCOCC1)NCc1ccccc1	1.04	0.186	8.9	0.9	0.376	-52.6	·	·
COc1ccc(S(=O)(=O)Cc2ccc(C(=O)N3CCN(c4cccc(C)c4)C(C)C3)o2)cc1 (stereo not given)	-1.36	-1.66	-0.1	0.9	3.43*	10.3	?	-35.3
Cc1cccc(-c2nc(CSCC(=O)N3CCN(c4ccccn4)CC3)c(C)o2)c1	-3.74*	-1.28	-1.1	·	3.84*	58.6	-10.2	?
CC1CCN(Cc2c(C#N)c3ccccc3n2C)CC1	-0.0201	-0.0855	·	0.9	0.554	·	·	·
